Data as given in ChEMBL document CHEMBL4049421, “Design, Synthesis, and Pharmacological Characterization of N-(4-(2 (6,7-Dimethoxy-3,4-dihydroisoquinolin-2(1H)yl)ethyl)phenyl)quinazolin-4-amine Derivatives: Novel Inhibitors Reversing P-Glycoprotein-Mediated Multidrug Resistance” (J Med Chem, 2017).
pEC50, pIC50: −log10 of the molar value. The source made the active and inactive calls. The calls are words filed in the database; no cut-off is given here.

Legend:
[1] = Cytotoxicity against human K562 cells assessed as cell viability at 1.0 uM after 48 hrs by MTT assay (reference value: >99%); format: cell-based; conditions: read-out: Activity
K562 = assay: Cytotoxicity against human K562 cells assessed as suppression of cell viability after 48 hrs by MTT assay; format: cell-based; conditions: K562, 48 h
Procedure, shortened: (§1)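 MTT assay on HUVEC, K562 or K562/A02 cells seeded at 1×10^4 cells per well, using serial compound concentrations. Formazan was dissolved in DMSO and read at 490 nm. IC50 was obtained from log dose–response curves, mean ± SD of three independent tests.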

HUVEC = assay: Cytotoxicity against HUVEC assessed as reduction in cell viability after 48 hrs by MTT assay; format: cell-based; conditions: Homo sapiens; procedure, shortened: as §1
[2] = Inhibition of P-gp in human K562/A02 cells assessed as potentiation of doxorubicin-induced cytotoxicity by measuring fold reduction in doxorubicin IC50 after 48 hrs by MTT assay relative to doxorubicin alone; format: cell-based; conditions: K562/A02, 48 h
Procedure, shortened: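 K562/A02 cells (1×10^4 cells per well) were exposed to a DOX concentration series, alone or with modulator at 1.0 μM, for 48 h. Viability was read by MTT at 490 nm. Reversal fold = DOX IC50 without inhibitor / DOX IC50 with inhibitor, mean ± SD of three tests.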

Homo sapiens [3] = organism: Homo sapiens; assay: Inhibition of P-gp in human K562/A02 cells assessed as potentiation of paclitaxel-induced cytotoxicity at 1.0 uM after 48 hrs by MTT assay; format: cell-based
Procedure, shortened: (§2)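 K562/A02 cells were exposed for 48 h to DNR, PTX, VLB or CTX at 0, 0.313–20 μM, with or without modulator at 1.0 μM. Viability was measured by MTT at 490 nm, mean ± SD of three independent tests.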

Homo sapiens [4] = organism: Homo sapiens; assay: Inhibition of P-gp in human K562/A02 cells assessed as potentiation of vinblastine-induced cytotoxicity at 1.0 uM after 48 hrs by MTT assay; format: cell-based; procedure, shortened: as §2
Homo sapiens [5] = organism: Homo sapiens; assay: Inhibition of P-gp in human K562/A02 cells assessed as accumulation of doxorubicin at 0.1 uM to 5.0 uM after 150 mins by fluorescence spectrophotometric analysis; format: cell-based
Procedure, shortened: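 K562/A02 cells (4×10^5) were incubated 150 min at 37 °C with 20.0 μM DOX plus modulator at various concentrations, with 0.1% DMSO as negative control. Cells were washed with cold PBS and lysed in HCl/Triton X-100/isopropanol. DOX fluorescence was read at ex 460 / em 587 nm. Mean ± SD, n = 3.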

[6] = Inhibition of CYP3A4 in rat liver microsomes assessed as decrease in 6beta-OH testosterone levels at 40 uM using testosterone as substrate by HPLC analysis; format: ADME
Procedure, shortened: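 Rat liver microsomes, prepared by differential centrifugation, were incubated with testosterone in the absence or presence of compound at 2.5, 5.0, 10.0, 20.0 and 40.0 μM. The 6β-OH testosterone product was quantified by C18 reverse-phase gradient HPLC at 254 nm. Ketoconazole served as positive control. n = 3.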

Rattus norvegicus [7] = assay: AUC(0 to 24 hrs) in Sprague-Dawley rat plasma at 10 mg/kg, po measured after 24 hrs by LC-MS/MS analysis; format: ADME, organism-based; design: dose 10 mg/kg, time < 24 hr, route oral; conditions: in vivo
Procedure, shortened: (§3)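 Male Sprague-Dawley rats, n = 3 per group, given drug in Tween-80/ethanol/saline (5:10:85, v/v) at 10 mg/kg p.o. or 5 mg/kg i.v. Retro-orbital blood was taken at 5 min to 24 h, and plasma separated at 900g. Samples were spiked with internal standard, methanol-precipitated and quantified by LC-MS/MS. F = (AUCpo/AUCiv)×(dose iv/dose po)×100%.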

Rattus norvegicus [8] = assay: AUC(0 to 24 hrs) in Sprague-Dawley rat plasma at 5 mg/kg, iv measured after 24 hrs by LC-MS/MS analysis; format: ADME, organism-based; design: dose 5 mg/kg, time < 24 hr, route intravenous; conditions: in vivo; procedure, shortened: as §3
[9] = Elimination half life in Sprague-Dawley rat plasma at 10 mg/kg, po by LC-MS/MS analysis; format: ADME, organism-based; conditions: read-out: beta t1/2 (converted); procedure, shortened: as §3
[10] = Plasma clearance in Sprague-Dawley rat at 5 mg/kg, iv measured after 24 hrs by LC-MS/MS analysis; format: ADME, organism-based; procedure, shortened: as §3
[11] = Bioavailability in Sprague-Dawley rat plasma at 5 mg/kg, iv measured after 24 hrs by LC-MS/MS analysis; format: ADME, organism-based
Procedure, shortened: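 Bioavailability was calculated as (AUCpo/AUCiv)×(dose iv/dose po)×100% from male SD rats (n = 3) dosed 5 mg/kg i.v. or 10 mg/kg p.o. in Tween-80/ethanol/saline (5:10:85). Plasma sampled 5 min–24 h was analysed by LC-MS/MS.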

Rattus norvegicus [12] = assay: Effect on plasma concentration of doxorubicin in Sprague-Dawley rat at 5 mg/kg, iv co-administered with doxorubicin measured after 8 hrs by LC-MS/MS analysis; format: ADME, organism-based; conditions: in vivo
Procedure, shortened: (§4)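 Male SD rats received DOX 10 mg/kg i.v. alone or with modulator 5 mg/kg i.v. Orbital blood was taken at 5 min to 8 h. Plasma DOX was measured by LC-MS/MS with DNR (0.5 μg/mL) as internal standard. Mean ± SD, n = 3.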

Rattus norvegicus [13] = assay: Effect on MRT of doxorubicin in Sprague-Dawley rat at 5 mg/kg, iv co-administered with doxorubicin measured after 8 hrs by LC-MS/MS analysis; format: ADME, organism-based; conditions: in vivo; procedure, shortened: as §4

- inhibition (INH) [6]: Not Active
- AUC (Rattus norvegicus [7]): 3130 ng·h/mL
- AUC (Rattus norvegicus [8]): 1660 ng·h/mL
- half-life [9]: 6.2 h
- clearance [10]: 47.8 mL/min/kg
- bioavailability [11]: 95.3%
SMILES: COc1cc2c(cc1OC)CN(CCc1ccc(Nc3nc(-c4ccncc4)nc4ccccc34)cc1)CC2
- viability at 48 h, 1 µM [1]: 96.5%
- pIC50 (K562): 5.40
- pIC50 (HUVEC): 4.13
- pEC50 [2]: 7.24
- inhibition (Homo sapiens [3]): Active
- inhibition (Homo sapiens [4]): Active
- inhibition (Homo sapiens [5]): Active
- Activity (Rattus norvegicus [12]): Non-Toxic
- Activity (Rattus norvegicus [13]): Non-Toxic
